From ChEMBL document CHEMBL3286157, “Polyketides from the cultured lichen mycobiont of a Vietnamese Pyrenula sp” (J Nat Prod, 2014)
The source made the active and inactive calls. No cut-off for these calls is given here.

Tests used:
DNA polymerase beta = DNA polymerase beta (Rattus norvegicus, UniProt P06766); assay: (§1) Inhibition of rat recombinant DNA polymerase beta expressed in Escherichia coli JMpbeta5 cells assessed as incorporation of [3H]dTTP into poly(dA)/oligo(dT)18 DNA-template primer after 60 mins
Procedure, shortened: (§2)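 Pol α from calf thymus, purified by immunoaffinity column. Rat pol β expressed in E. coli JMpβ5. Template-primer poly(dA)/oligo(dT)18 (A/T 2:1) with [3H]dTTP (43 Ci/mmol). Each enzyme (0.05 unit) was preincubated with compound for 10 min at 0 °C in 50 mM Tris-HCl pH 7.5 with 1 mM DTT, 50% glycerol and 0.1 mM EDTA. Reaction ran 60 min at 37 °C. Activity relative to no-inhibitor control; IC50 from dose-response curves.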

[1] = (§3) Inhibition of calf thymus DNA polymerase alpha assessed as incorporation of [3H]dTTP into poly(dA)/oligo(dT)18 DNA-template primer after 60 mins; parameters: species or system Bos taurus; procedure, shortened: as §2
HCT-116 = assay: Cytotoxicity against human HCT116 cells assessed as inhibition of cell proliferation after 24 hrs by WST-1 assay; format: functional, cell-based; details: HCT-116, 24 h
Procedure, shortened: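 HCT116 cells from ATCC, grown in McCoy's 5A with 10% FBS, penicillin and streptomycin at 37 °C under 5% CO2. Plated at 1 × 10^4 cells per well with compound at 10 and 100 μM for 24 h. Viability read by WST-1. IC50 given as mean ± SD of five independent experiments.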

Bos taurus [2] = species: Bos taurus; assay: Inhibition of calf thymus DNA polymerase alpha assessed as incorporation of [3H]dTTP into poly(dA)/oligo(dT)18 DNA-template primer at 100 uM after 60 mins
Procedure, shortened: (§4)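 Single-concentration screen at 100 μM. Compound was dissolved in DMSO and sonicated 30 s. Enzyme (0.05 unit of calf thymus pol α or E. coli-expressed rat pol β) was preincubated 10 min at 0 °C in Tris-HCl pH 7.5/DTT/glycerol/EDTA. Reaction with poly(dA)/oligo(dT)18 and [3H]dTTP ran 60 min at 37 °C. Activity given as percent of no-inhibitor control.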

[3] = molecular target: DNA polymerase beta (Rattus norvegicus) (UniProt P06766); assay: Inhibition of rat recombinant DNA polymerase beta expressed in Escherichia coli JMpbeta5 cells assessed as incorporation of [3H]dTTP into poly(dA)/oligo(dT)18 DNA-template primer at 100 uM after 60 mins; procedure, shortened: as §4
[4] = molecular target: DNA polymerase beta (Rattus norvegicus) (UniProt P06766); assay: as §1; procedure, shortened: as §2
Bos taurus [5] = species: Bos taurus; assay: as §3; procedure, shortened: as §2

SMILES | IC50 (DNA polymerase beta) [µM] | IC50 [1] [µM] | IC50 (HCT-116) [µM] | inhibition (Bos taurus [2]) | inhibition [3] | inhibition [4] | inhibition (Bos taurus [5])
CC1=CC[C@@H]2[C@H](C=C(C)[C@H]3[C@]4(C)OCC[C@@H](C)[C@H]4O[C@H](/C=C/C=C/C(=O)O)[C@@H](O)[C@@]23O)C1 | > 100 | > 100 | > 100 | Active | Active | – | –
CC[C@@H](C)[C@H]1O[C@H](/C=C/C=C/C(=O)O)[C@@H](O)[C@@]2(O)[C@@H]3CC=C(C)C[C@H]3C=C(C)[C@H]2[C@]1(C)O | > 100 | > 100 | > 100 | Active | Active | – | –
C=C1[C@@H]2C(C)=C[C@@H]3CC(C)=CC[C@H]3[C@@H]2[C@H](O)[C@@H](/C=C/C=C/C(=O)O)O[C@@H]1[C@H](C)CC | 19.5 | 17.3 | 26.1 | Active | Active | Dose-dependent effect | Dose-dependent effect
CC[C@@H](C)[C@H]1O[C@]1(C)[C@@H]1C(C)=C[C@@H]2CC(C)=CC[C@H]2[C@@H]1/C=C/C=C/C=C/C(=O)O | 9.5 | 8.1 | 6.4 | Active | Active | Dose-dependent effect | Dose-dependent effect
Cc1cn([C@H]2CC[C@@H](COP(=O)(O)OP(=O)(O)OP(=O)(O)O)O2)c(=O)[nH]c1=O | 30.8 | > 100 | > 100 | – | – | – | –
C=C1[C@@H]([C@H](C)CC)O[C@H](/C=C/C=C/C(=O)O)[C@@H](O)[C@H]2[C@@H]3CC=C(C)C[C@H]3C=C(C)[C@@]12O | > 100 | > 100 | > 100 | Active | Active | – | –
CC1=CC[C@H]2[C@@H]3[C@H](O)[C@@H](/C=C/C=C/C(=O)O)O[C@@H]4[C@H](C)CCO[C@@]4(C)[C@@H]3C(C)=C[C@@H]2C1 | 37.9 | 47.2 | 74.8 | Active | Active | – | –
C[C@@]1(CO)[C@H](O)CC[C@@]2(C)[C@H]1CC[C@H]1C[C@@H]3C[C@@]12CC[C@]3(O)CO [APHIDICOLIN] | > 100 | 19.6 | 9 | – | – | – | –
